“And” between values parts separate entries of the source, which are not always exact repeats. Identical values can stand only once.
Test system: U2OS
Test: Multiplex assay against U2OS
Type: toxicity, cell-based
Conditions: human
Method in brief: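 Cells were classed with CellPathfinder machine-learning gating, first as Hoechst high-intensity objects or normal cells, then (normal cells) as healthy, pyknosed or fragmented nuclei, and finally (pyknosed cells) as mitotic or apoptotic. Staining of live cells at seeding used Hoechst33342, BioTracker Green Microtubule Cytoskeleton Dye, MitoTracker Red and Annexin V Alexa Fluor 680, with imaging on a CQ1 microscope at 37°C and 5% CO2 after compound addition. Tubulin, mitochondrial-mass and membrane-permeability phenotypes are per cents of healthy-nucleus cells.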

[1] = 12 h, 1 µM, compound concentration 1 uM
[2] = 12 h, 10 µM, compound concentration 10 uM
[3] = 24 h, 1 µM, compound concentration 1 uM
[4] = 24 h, 10 µM, compound concentration 10 uM
[5] = 48 h, 1 µM, compound concentration 1 uM
[6] = 48 h, 10 µM, compound concentration 10 uM

CN(C)c1ccnc2sc3c(=O)n(N4CCCCCC4)cnc3c12
Population Apoptotic (%) [1]: 81% and 87%
Population Fragmented Nuclei (%) [1]: 19% and 16%
Population Healthy Nuclei (%) [1]: 72% and 77%
Population Hoechst High Intensity Objects (%) [1]: 1%
Population Membrane Permeable-Phenotype (%) [1]: 4% and 6%
Population Mitochondria Different-Phenotype (%) [1]: 2%
Population Mitotic Cells (%) [1]: 18% and 12%
Population Normal (%) [1]: 98%
Population Pyknosed Nuclei (%) [1]: 7% and 6%
Population Tubulin-Different-Phenotype (%) [1]: 2%
Total Cell Count [1]: 284 and 132
Population Apoptotic (%) [2]: 41% and 88%
Population Fragmented Nuclei (%) [2]: 30% and 18%
Population Healthy Nuclei (%) [2]: 56% and 71%
Population Hoechst High Intensity Objects (%) [2]: 4% and 5%
Population Membrane Permeable-Phenotype (%) [2]: 30% and 23%
Population Mitochondria Different-Phenotype (%) [2]: 14% and 27%
Population Normal (%) [2]: 95% and 94%
Population Pyknosed Nuclei (%) [2]: 12% and 9%
Population Tubulin-Different-Phenotype (%) [2]: 20% and 22%
Total Cell Count [2]: 249 and 101
Population Apoptotic (%) [3]: 87% and 72%
Population Fragmented Nuclei (%) [3]: 16% and 15%
Population Healthy Nuclei (%) [3]: 72% and 76%
Population Hoechst High Intensity Objects (%) [3]: 2%
Population Membrane Permeable-Phenotype (%) [3]: 3% and 6%
Population Mitochondria Different-Phenotype (%) [3]: 3%
Population Mitotic Cells (%) [3]: 12% and 27%
Population Normal (%) [3]: 97%
Population Pyknosed Nuclei (%) [3]: 10% and 7%
Population Tubulin-Different-Phenotype (%) [3]: 1% and 4%
Total Cell Count [3]: 326 and 150
Population Apoptotic (%) [4]: 68% and 100%
Population Fragmented Nuclei (%) [4]: 28% and 11%
Population Healthy Nuclei (%) [4]: 56% and 75%
Population Hoechst High Intensity Objects (%) [4]: 4% and 3%
Population Membrane Permeable-Phenotype (%) [4]: 22% and 23%
Population Mitochondria Different-Phenotype (%) [4]: 15% and 25%
Population Normal (%) [4]: 95% and 96%
Population Pyknosed Nuclei (%) [4]: 15% and 13%
Population Tubulin-Different-Phenotype (%) [4]: 14% and 24%
Total Cell Count [4]: 260 and 108
Population Apoptotic (%) [5]: 90% and 92%
Population Fragmented Nuclei (%) [5]: 17% and 15%
Population Healthy Nuclei (%) [5]: 74% and 72%
Population Hoechst High Intensity Objects (%) [5]: 2%
Population Membrane Permeable-Phenotype (%) [5]: 4% and 5%
Population Mitochondria Different-Phenotype (%) [5]: 1% and 5%
Population Mitotic Cells (%) [5]: 9% and 7%
Population Normal (%) [5]: 97%
Population Pyknosed Nuclei (%) [5]: 8% and 11%
Population Tubulin-Different-Phenotype (%) [5]: 2%
Total Cell Count [5]: 486 and 239
Population Apoptotic (%) [6]: 68% and 72%
Population Fragmented Nuclei (%) [6]: 28% and 15%
Population Healthy Nuclei (%) [6]: 57% and 61%
Population Hoechst High Intensity Objects (%) [6]: 4% and 9%
Population Membrane Permeable-Phenotype (%) [6]: 15% and 21%
Population Mitochondria Different-Phenotype (%) [6]: 11% and 19%
Population Mitotic Cells (%) [6]: 31% and 27%
Population Normal (%) [6]: 95% and 90%
Population Pyknosed Nuclei (%) [6]: 14% and 22%
Total Cell Count [6]: 325 and 140

CCCOc1ccc2[nH]cc(C3=CCNCC3)c2n1.Cl
Population Apoptotic (%) [1]: 80% and 87%
Population Fragmented Nuclei (%) [1]: 31% and 13%
Population Healthy Nuclei (%) [1]: 58% and 78%
Population Hoechst High Intensity Objects (%) [1]: 2% and 1%
Population Membrane Permeable-Phenotype (%) [1]: 2% and 11%
Population Mitochondria Different-Phenotype (%) [1]: 1% and 7%
Population Mitotic Cells (%) [1]: 19% and 12%
Population Normal (%) [1]: 97% and 98%
Population Pyknosed Nuclei (%) [1]: 9% and 8%
Population Tubulin-Different-Phenotype (%) [1]: 1% and 5%
Total Cell Count [1]: 218 and 98
Population Apoptotic (%) [2]: 86% and 60%
Population Fragmented Nuclei (%) [2]: 24% and 17%
Population Healthy Nuclei (%) [2]: 66% and 74%
Population Hoechst High Intensity Objects (%) [2]: 4% and 0%
Population Membrane Permeable-Phenotype (%) [2]: 6% and 12%
Population Mitochondria Different-Phenotype (%) [2]: 5%
Population Normal (%) [2]: 96% and 100%
Population Pyknosed Nuclei (%) [2]: 8% and 7%
Population Tubulin-Different-Phenotype (%) [2]: 3% and 6%
Total Cell Count [2]: 275 and 134
Population Apoptotic (%) [3]: 70% and 90%
Population Fragmented Nuclei (%) [3]: 27% and 18%
Population Healthy Nuclei (%) [3]: 61% and 73%
Population Hoechst High Intensity Objects (%) [3]: 1% and 2%
Population Membrane Permeable-Phenotype (%) [3]: 6% and 3%
Population Mitochondria Different-Phenotype (%) [3]: 1% and 3%
Population Normal (%) [3]: 98% and 97%
Population Pyknosed Nuclei (%) [3]: 10% and 8%
Population Tubulin-Different-Phenotype (%) [3]: 3% and 2%
Total Cell Count [3]: 252 and 138
Population Apoptotic (%) [4]: 92% and 72%
Population Fragmented Nuclei (%) [4]: 25% and 14%
Population Healthy Nuclei (%) [4]: 66% and 78%
Population Hoechst High Intensity Objects (%) [4]: 3% and 0%
Population Membrane Permeable-Phenotype (%) [4]: 5% and 11%
Population Mitochondria Different-Phenotype (%) [4]: 3% and 2%
Population Normal (%) [4]: 96% and 99%
Population Pyknosed Nuclei (%) [4]: 8% and 6%
Population Tubulin-Different-Phenotype (%) [4]: 3% and 4%
Total Cell Count [4]: 323 and 162
Population Apoptotic (%) [5]: 91% and 75%
Population Fragmented Nuclei (%) [5]: 19%
Population Healthy Nuclei (%) [5]: 69% and 74%
Population Hoechst High Intensity Objects (%) [5]: 2%
Population Membrane Permeable-Phenotype (%) [5]: 5% and 9%
Population Mitochondria Different-Phenotype (%) [5]: 3%
Population Normal (%) [5]: 97%
Population Pyknosed Nuclei (%) [5]: 10% and 6%
Population Tubulin-Different-Phenotype (%) [5]: 1% and 3%
Total Cell Count [5]: 350 and 183
Population Apoptotic (%) [6]: 100% and 94%
Population Fragmented Nuclei (%) [6]: 18% and 13%
Population Healthy Nuclei (%) [6]: 75% and 78%
Population Hoechst High Intensity Objects (%) [6]: 4% and 0%
Population Membrane Permeable-Phenotype (%) [6]: 5% and 6%
Population Mitochondria Different-Phenotype (%) [6]: 2% and 3%
Population Mitotic Cells (%) [6]: 0% and 5%
Population Normal (%) [6]: 95% and 99%
Population Pyknosed Nuclei (%) [6]: 6% and 7%
Population Tubulin-Different-Phenotype (%) [6]: 3%
Total Cell Count [6]: 423 and 243

Reference: ChEMBL document CHEMBL5724801, “EUbOPEN Chemogenomics Library - Multiplex” (2024)
